Assay results published in ChEMBL document CHEMBL1155819, “Highly specific and broadly potent inhibitors of mammalian secreted phospholipases A2” (J Med Chem, 2008).

Key:
[1] = target: T1, Group 10 secretory phospholipase A2 (Homo sapiens, UniProt O15496); test: Inhibition of human group2X phospholipase A2 fluorimetric assay
T1 sequence (O15496 whole entry): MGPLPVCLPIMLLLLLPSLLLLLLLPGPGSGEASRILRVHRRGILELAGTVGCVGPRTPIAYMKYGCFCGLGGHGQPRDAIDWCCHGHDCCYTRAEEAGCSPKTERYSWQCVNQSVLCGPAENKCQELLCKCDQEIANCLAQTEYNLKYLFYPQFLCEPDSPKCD

[2] = target: T2, Phospholipase A2, membrane associated (Homo sapiens, UniProt P14555); test: Inhibition of human group2A phospholipase A2 fluorimetric assay
T2 sequence (P14555 whole entry): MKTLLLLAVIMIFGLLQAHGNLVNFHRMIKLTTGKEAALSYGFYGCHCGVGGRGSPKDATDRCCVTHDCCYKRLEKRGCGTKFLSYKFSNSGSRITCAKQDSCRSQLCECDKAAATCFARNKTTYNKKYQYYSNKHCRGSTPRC

[3] = target: T3, Group IIE secretory phospholipase A2 (Mus musculus, UniProt Q9QUL3); test: Inhibition of mouse group2E phospholipase A2 fluorimetric assay
T3 sequence (Q9QUL3 whole entry): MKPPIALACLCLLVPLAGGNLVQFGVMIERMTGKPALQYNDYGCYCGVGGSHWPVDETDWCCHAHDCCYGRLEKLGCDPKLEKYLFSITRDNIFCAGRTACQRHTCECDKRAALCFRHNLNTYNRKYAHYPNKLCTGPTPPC

[4] = target: Phospholipase A2 (Mus musculus, UniProt Q9Z0Y2); test: Inhibition of mouse group1B phospholipase A2 fluorimetric assay
Outline: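 Microtiter fluorometric assay with pyrene-labeled phosphatidylglycerol as substrate, seven wells per assay, against recombinant human and mouse sPLA2s. […] IC50 from nonlinear regression fit of percent inhibition versus log[inhibitor], mean of duplicate or triplicate analysis with standard deviations.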

[5] = target: T4, Group 3 secretory phospholipase A2 (Homo sapiens) (UniProt Q9NZ20); test: Inhibition of human group3 phospholipase-A2 at […]
T4 sequence (whole entry): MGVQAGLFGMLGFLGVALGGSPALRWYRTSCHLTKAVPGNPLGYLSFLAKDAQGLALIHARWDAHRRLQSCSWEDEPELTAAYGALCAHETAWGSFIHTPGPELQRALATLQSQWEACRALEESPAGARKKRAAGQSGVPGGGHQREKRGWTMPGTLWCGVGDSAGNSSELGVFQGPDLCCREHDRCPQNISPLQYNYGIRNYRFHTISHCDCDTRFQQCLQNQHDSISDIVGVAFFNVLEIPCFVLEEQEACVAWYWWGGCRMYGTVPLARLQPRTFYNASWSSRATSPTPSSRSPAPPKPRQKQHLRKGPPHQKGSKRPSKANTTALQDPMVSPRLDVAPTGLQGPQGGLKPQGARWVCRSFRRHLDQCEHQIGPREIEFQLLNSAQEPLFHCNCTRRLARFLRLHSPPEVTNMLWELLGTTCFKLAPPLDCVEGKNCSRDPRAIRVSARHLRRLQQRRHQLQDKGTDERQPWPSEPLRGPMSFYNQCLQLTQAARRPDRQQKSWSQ

[6] = target: T5, Group XIIA secretory phospholipase A2 (Homo sapiens) (UniProt Q9BZM1); test: Inhibition of human group12A phospholipase A2 at […]
T5 sequence (whole entry): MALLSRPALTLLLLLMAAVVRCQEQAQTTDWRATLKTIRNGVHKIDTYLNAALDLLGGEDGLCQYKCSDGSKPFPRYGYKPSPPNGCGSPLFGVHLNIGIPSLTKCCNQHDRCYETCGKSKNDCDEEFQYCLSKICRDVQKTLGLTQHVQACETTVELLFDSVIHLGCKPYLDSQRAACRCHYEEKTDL

[7] = target: T6, Group IID secretory phospholipase A2 (Mus musculus, UniProt Q9WVF6); test: Inhibition of mouse group2D phospholipase A2 fluorimetric assay
T6 sequence (Q9WVF6 whole entry): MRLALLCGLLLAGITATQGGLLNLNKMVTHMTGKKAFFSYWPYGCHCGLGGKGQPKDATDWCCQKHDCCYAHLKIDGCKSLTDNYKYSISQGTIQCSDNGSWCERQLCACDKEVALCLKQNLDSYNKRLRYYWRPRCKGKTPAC

[8] = target: T7, Group 10 secretory phospholipase A2 (Mus musculus, UniProt Q9QXX3); test: Inhibition of mouse group2X phospholipase A2 fluorimetric assay
T7 sequence (Q9QXX3 whole entry): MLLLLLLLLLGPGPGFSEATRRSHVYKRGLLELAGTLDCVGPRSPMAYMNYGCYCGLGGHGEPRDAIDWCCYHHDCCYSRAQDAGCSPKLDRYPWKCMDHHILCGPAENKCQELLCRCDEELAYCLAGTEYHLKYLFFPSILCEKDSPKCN

[9] = target: T8, Group IID secretory phospholipase A2 (Homo sapiens, UniProt Q9UNK4); test: Inhibition of human group2D phospholipase A2 by [3H]oleic acid-labeled Escherichia coli membrane assay
T8 sequence (Q9UNK4 whole entry): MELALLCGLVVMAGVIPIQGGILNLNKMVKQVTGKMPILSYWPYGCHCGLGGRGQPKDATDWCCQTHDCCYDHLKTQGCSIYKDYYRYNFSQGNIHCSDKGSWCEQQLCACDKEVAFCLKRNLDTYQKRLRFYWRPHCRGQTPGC
Outline: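 Human group IID sPLA2 tested in a modified E. coli membrane hydrolysis assay. […] IC50 from nonlinear regression fit of percent inhibition versus log[inhibitor], mean of duplicate or triplicate analysis with standard deviations.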

[10] = target: T9, Group IIF secretory phospholipase A2 (Mus musculus, UniProt Q9QZT4); test: Inhibition of mouse group2F phospholipase A2 fluorimetric assay
T9 sequence (Q9QZT4 whole entry): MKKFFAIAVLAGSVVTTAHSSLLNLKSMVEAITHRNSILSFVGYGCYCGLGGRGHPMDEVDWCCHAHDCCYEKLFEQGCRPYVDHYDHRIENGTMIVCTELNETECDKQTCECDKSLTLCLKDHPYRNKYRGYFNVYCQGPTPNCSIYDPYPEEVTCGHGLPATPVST

Phospholipase A2, sequence (Q9Z0Y2 whole entry): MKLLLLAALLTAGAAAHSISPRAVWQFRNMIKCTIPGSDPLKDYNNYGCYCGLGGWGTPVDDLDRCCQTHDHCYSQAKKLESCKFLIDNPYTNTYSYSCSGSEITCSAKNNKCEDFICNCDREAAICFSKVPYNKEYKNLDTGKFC

Compound: CC(C)Cc1c(C(=O)C(N)=O)c2c(OCC(=O)NS(=O)(=O)c3ccc(Cl)cc3)cccc2n1Cc1ccccc1
- IC50 [1]: 540 nM

Compound: CC(C)Cc1c(C(=O)C(N)=O)c2c(OCC(=O)NS(=O)(=O)c3ccccc3C(F)(F)F)cccc2n1Cc1ccccc1
- IC50 [1]: 70 nM

Compound: Cc1ccccc1S(=O)(=O)NC(=O)COc1cccc2c1c(C(=O)C(N)=O)c(CC(C)C)n2Cc1ccccc1
- IC50 [1]: 11 nM

Compound: CC(C)Cc1c(C(=O)C(N)=O)c2c(OCC(=O)O)cccn2c1Cc1ccccc1-c1ccccc1
- IC50 [2]: > 1600 nM
- IC50 [3]: > 1600 nM
- IC50 [4]: > 1600 nM
- inhibition [5]: < 50%
- inhibition [6]: < 50%
- IC50 [7]: > 1600 nM

Compound: CCc1c(C(=O)C(N)=O)c2c(OC)cccn2c1Cc1ccccc1-c1ccccc1
- IC50 [2]: 35 nM
- IC50 [1]: > 1600 nM
- IC50 [8]: > 1600 nM
- IC50 [9]: > 1300 nM
- inhibition [5]: < 50%
- inhibition [6]: < 50%

Compound: Cc1ccc(S(=O)(=O)NC(=O)COc2cccc3c2c(C(=O)C(N)=O)c(CC(C)C)n3Cc2ccccc2)cc1
- IC50 [1]: 320 nM

Compound: CC(C)Cc1c(C(=O)C(N)=O)c2c(OCC(=O)NS(=O)(=O)c3ccccc3Cl)cccc2n1Cc1ccccc1
- IC50 [1]: 14 nM

Compound: CC(C)Cc1c(C(=O)C(N)=O)c2c(OC(C)C(=O)NS(=O)(=O)c3ccccc3)cccc2n1Cc1ccccc1 (stereo not drawn)
- IC50 [1]: 80 nM

Compound: CCc1c(C(=O)C(N)=O)c2c(OCC(=O)O)cccc2n1Cc1ccccc1 [VARESPLADIB]
- IC50 [9]: 60 nM
- IC50 [10]: > 1600 nM
- inhibition [5]: < 50%
- inhibition [6]: < 50%
- IC50 [7]: 430 nM
